Measured values taken from article PMC12065821 (Scientific Reports, 2025).

Assays:
[1] = cited from earlier work
[2] = tested on: human kidney proximal tubular HK-2 cells; conditions: identical dose of 0.75 mM; cited from earlier work
[3] = physiologically-based PK model; cited from earlier work
rats [4] = experiment: Maximal tolerability dose; assay type: in vivo; conditions: intraperitoneal
rats [5] = experiment: PK-TD model, TD component; assay type: in vivo; conditions: i.p., mean ± SD
Outline: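 Plasma creatinine and BUN time courses were linked to plasma colistin/colistin B through an indirect hypothetical effect compartment. K_e is the rate constant from the central to the effect compartment. The effect was linear: E = E₀ + S·C_e, with E₀ the pre-dose baseline. T_lag was calculated as 1/K_e. Fit was judged by R², AIC, BIC and visual inspection. Parameters are mean ± SD.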

rats [6] = experiment: Kidney injury biomarkers: plasma CR and BUN; assay type: in vivo; conditions: rat plasma, mean ± SD
Outline: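 Rats (male Sprague-Dawley) received one i.p. injection in saline, with a saline control group. Plasma came from serial heparinised jugular-vein samples, plus blood taken at sacrifice in a second cohort. Creatinine and blood urea nitrogen were measured on an automatic biochemical analyser. Peak levels and times to peak were taken from the time profiles and given as mean ± SD.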

[7] = Kidney PK of CMS/CMS-E2 and formed colistin/colistin B; assay type: in vivo, rats; conditions: for Cmax CMS/CMS-E2 in kidneys: mean ± SD, SD
Outline: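 Male Sprague-Dawley rats (300 ± 15 g) got one i.p. dose in saline. At each sampling time rats were anaesthetised with tiletamine-zolazepam (40 mg/kg) and killed, and the left kidney was frozen at −70 °C. Kidney cortex was homogenised in saline (1:10 m/v, 1% BSA). Samples went through WCX solid-phase extraction with polymyxin B1 internal standard, then LC-MS/MS. Prodrug was calculated as total (after […] sulfuric acid hydrolysis) minus free colistin/colistin B. Parameters came from non-compartmental analysis.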

patients = conditions: meta-analyses; cited from earlier work
[8] = Plasma PK of CMS/CMS-E2 and formed colistin/colistin B; assay type: in vivo, rats; conditions: rat plasma, LC-MS/MS, NCA, mean ± SD
Outline: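 Male Sprague-Dawley rats were dosed once i.p. in saline, and serial jugular-vein blood was taken before and after dosing. Blood was heparinised (1%), spun at 4,982 × g for 10 min at 4 °C, and plasma stored at −70 °C. Plasma (40 µL) went through WCX solid-phase extraction with polymyxin B1 internal standard, then LC-MS/MS. Prodrug was total (acid-hydrolysed) minus free analyte. […] Values are mean ± SD, compared by Wilcoxon rank sum.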

rats [9] = experiment: Renal histological examination; assay type: in vivo; conditions: rat kidney; for histological lesions during the first 2 h: PAS stain; for maximal SQS: mean ± SD, SD
[10] = rats; CMS and formed colistin; cited from earlier work
[11] = PK-TD model, PK component; assay type: in vivo; conditions: rats, single i.p. CMS 10 mg/kg CBA, one-compartment PK-TD model, mean ± SD
Outline: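 Plasma prodrug and formed colistin/colistin B concentrations after i.p. dosing were fitted by a compartmental model. The final model used one compartment each for prodrug and formed drug, a conversion rate constant, and linear first-order total clearance from both. Fit was judged by R², AIC, BIC and visual inspection. Estimates are mean ± SD.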

[12] = single i.p. CMS or CMS-E2 20 mg/kg CBA
[13] = rat kidney cortex, single i.p. CMS or CMS-E2 20 mg/kg CBA, LC-MS/MS, NCA

For colistin A, the plasma protein binding [1] is given as 56.6 ± 9.25% and the “apoptotic effect relative to colistin B” value [2] is given as “three times”.
For colistin methanesulphonate [CMS], the “renal CMS conversion” value [3] is given as less than 1%, the maximal tolerability dose (rats [4]) is given as 20 mg/kg CBA and the “S (slope between colistin/colistin B concentration in effect compartment and CR)” value (rats [5]; E = E0 + S·Ce) is given as 20.9 ± 9.13 mmol/g. The “Ke (rate from colistin/colistin B central compartment to effect compartment), BUN” value (rats [5]; indirect link PK-TD model, effect = BUN) was 0.157 ± 0.100 h⁻¹, the “Ke (rate from colistin/colistin B central compartment to effect compartment), CR” value (rats [5]; indirect link PK-TD model, effect = plasma CR) was 0.833 ± 0.555 h⁻¹ and the “Tlag (lag time), BUN” value (rats [5]; reciprocal of Ke, effect = BUN) was 8.45 ± 4.08 h. The “Tlag (lag time), CR” value (rats [5]; reciprocal of Ke, effect = plasma CR) was 1.73 ± 1.22 h, the “peak BUN level” value (rats [6]; single i.p. CMS 10 mg/kg CBA) was 8.09 ± 1.66 mmol/L and the “peak CR level” value (rats [6]; single i.p. CMS 10 mg/kg CBA) was 31.3 ± 5.41 µmol/L. For the same substance, the “time of peak BUN” value (rats [6]; single i.p. CMS 10 mg/kg CBA) was 5.00 ± 0.00 h, the “time of peak CR level” value (rats [6]; single i.p. CMS 10 mg/kg CBA) was 2.67 ± 1.70 h and the “peak BUN level” value (rats [6]; [12]) was 17.8 ± 3.83 mmol/L. For the same substance, the “peak CR level” value (rats [6]; [12]) was 93.1 ± 29.8 µmol/L, the “time of peak BUN” value (rats [6]; [12]) was 7.82 ± 1.34 h and the “time of peak CR level” value (rats [6]; [12]) was 5.36 ± 1.30 h. The “Tmax CMS/CMS-E2 in kidneys” value ([7]; rat kidney cortex, single i.p. CMS 10 mg/kg CBA, LC-MS/MS, NCA) was 2 h, the “Cmax CMS/CMS-E2 in kidneys” value ([7]; rat kidney cortex, single i.p. CMS 10 mg/kg CBA, LC-MS/MS) was 64.2 ± 38.1 µg/g and the “AUC0-inf CMS/CMS-E2 in kidneys” value [7, 13] was 1620 µg·h/g. For the same substance, the “Tmax CMS/CMS-E2 in kidneys” value [7, 13] was 4 h, the “t1/2 CMS/CMS-E2 in kidneys” value [7, 13] was 1.03 h and the “Cmax CMS/CMS-E2 in kidneys” value ([7]; rat kidney cortex, single i.p. CMS or CMS-E2 20 mg/kg CBA, LC-MS/MS) was 281 ± 92.8 µg/g. The “CMS concentration in renal tissue at 6, 8 h” value ([7]; rat kidney, single i.p. CMS 10 mg/kg CBA, LC-MS/MS) was “below the lower limit”, the “CMS concentration in renal tissue at 24 h” value ([7]; rat kidney, single i.p. CMS 20 mg/kg CBA, LC-MS/MS) was “below the lower limit” and the “Kidney/plasma ratio of Cmax, CMS/CMS-E2” value ([7]; rats, single i.p. CMS or CMS-E2 20 mg/kg CBA) was 7.11. The “incidence of CMS-associated nephrotoxicity” value (patients) was “up to 48%”, the “AUC0-inf CMS/CMS-E2 in plasma” value ([8]; single i.p. CMS 10 mg/kg CBA) was 30700 ± 763 ng·h/mL and the “CL/F CMS/CMS-E2” value ([8]; single i.p. CMS 10 mg/kg CBA) was 5.42 ± 0.132 mL/min/kg. For the same substance, the “Cmax CMS/CMS-E2 in plasma” value ([8]; single i.p. CMS 10 mg/kg CBA) was 21400 ± 727 ng/mL, the “Tmax CMS/CMS-E2 in plasma” value ([8]; single i.p. CMS 10 mg/kg CBA) was 0.333 ± 0.118 h and the “Vd/F CMS/CMS-E2” value ([8]; single i.p. CMS 10 mg/kg CBA) was 0.213 ± 0.0362 L/kg. For the same substance, the “t1/2 CMS/CMS-E2 in plasma” value ([8]; single i.p. CMS 10 mg/kg CBA) was 0.453 ± 0.068 h, the “AUC0-inf CMS/CMS-E2 in plasma” value [8, 12] was 149000 ± 69600 ng·h/mL and the “CL/F CMS/CMS-E2” value [8, 12] was 2.99 ± 2.02 mL/min/kg. The “Cmax CMS/CMS-E2 in plasma” value [8, 12] was 39500 ± 13700 ng/mL, the “Tmax CMS/CMS-E2 in plasma” value [8, 12] was 1.30 ± 0.458 h and the “Vd/F CMS/CMS-E2” value [8, 12] was 0.266 ± 0.0816 L/kg. For the same substance, the “t1/2 CMS/CMS-E2 in plasma” value [8, 12] was 1.27 ± 0.557 h, the “histological lesions during the first 2 h” value (rats [9]; single i.p. CMS 10 mg/kg CBA) was “No obvious histological lesion” and the “histological lesions during the first 2 h” value (rats [9]; [12]) was “No obvious histological lesion”. For the same substance, the “recovery of histological damage at 8 h” value (rats [9]; single i.p. CMS 10 mg/kg CBA) was “most of the damage was completely recovered”, the “maximal SQS” value (rats [9]; single i.p. CMS 10 mg/kg CBA) was 2.00 ± 0.00 and the “recovery of histological damage at 24 h” value (rats [9]; single i.p. CMS 20 mg/kg CBA) was “all damage was completely recovered”. The “maximal SQS” value (rats [9]; [12]) was 3.00 ± 0.00, the “t1/2 in prior reports” value [10] was 0.333 to 0.667 h and the “CLCMS/CMS-E2 (total body clearance)” value [11] was 5.14 ± 0.196 mL/min/kg. The “Ka CMS/CMS-E2 (absorption rate)” value [11] was 2.02 ± 0.260 h⁻¹ and the “V (volume of distribution)” value [11] was 0.194 ± 0.0128 L/kg.
